Reference: the array DNA melting data of Ke et al. (doi:10.1101/2024.01.08.574731)

Legend:
[1] = folding enthalpy; higher = less favourable; fluorescence melt of hairpins on a sequencing array, two-state fit; settings: sodium 0.088 M
Summary of the method: (§1)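 In 50 mM Na-HEPES pH 8.0 containing 25 mM NaCl, hairpins from the library on a sequenced MiSeq flow cell were imaged for Cy3 fluorescence at 2.5 °C steps up to 60 °C, with Cy3 and quencher oligos annealed. After normalisation to pre-quench Cy3 and to control constructs, two-state fits with bootstrapping gave melting temperature and folding enthalpy. Four replicates were combined by inverse-variance weighting, and fitted temperatures were shifted up by 9.35 °C to match UV melts.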

[2] = melting temperature; fluorescence melt of hairpins on a sequencing array, two-state fit, raised by 9.35 °C to match UV melts; settings: sodium 0.088 M
Summary of the method: as §1

Sequence | folding enthalpy [1] | Tm [2]
GTCAAGCGAAAGCTGAC (((.(((....)))))) | -107 kJ/mol | 58.6 °C
GTCAATCGAAAGATCGAC (((.(((....))).))) | -121 kJ/mol | 41.2 °C
GTCAATCGAAAGATGAC (((.(((....)))))) | -108 kJ/mol | 45.9 °C
GTCAATGGAAACGTTGAC (((((.(....).))))) | -131 kJ/mol | 48.1 °C
GTCACACGAAAGTGGGAC (((.(((....))).))) | -134 kJ/mol | 69.1 °C
GTCACAGGAAACTGCGAC (((.(((....))).))) | -121 kJ/mol | 46.1 °C
GTCACCCGAAAGGGCGAC (((.(((....))).))) | -149 kJ/mol | 58.9 °C
GTCACGCCGAAAGGCGAC (((..(((....)))))) | -26.9 kJ/mol | 32.1 °C
GTCACGCGAAAGCGGAC (((.(((....)))))) | -63.3 kJ/mol | 57 °C
GTCACGGGAAACTGTGGC (.(((.(....).))).) | -134 kJ/mol | 44.4 °C
GTCACTGCGAAAGCAGAC (((..(((....)))))) | -31.4 kJ/mol | 28.5 °C
GTCACTGGAAACAGTAAC ((.((((....)))).)) | -65.3 kJ/mol | 31.3 °C
GTCAGAACGAAAGTTGAC (((..(((....)))))) | -89.9 kJ/mol | 36.9 °C
GTCAGAGAAATCTGAC ((((((....)))))) | -156 kJ/mol | 51.2 °C
GTCAGCCGAAAGGCGGAC (((.(((....))).))) | -139 kJ/mol | 68 °C
GTCAGCGAAAGCTAGAC ((((((....))).))) | -95.4 kJ/mol | 50.7 °C
GTCAGCGAAAGCTCCGAC ((((((....)))..))) | -56.5 kJ/mol | 28.9 °C
GTCAGCGAAAGCTCGGAC ((((((....)))..))) | -52 kJ/mol | 37.3 °C
GTCAGCGAAAGCTGCGAC ((((((....)))..))) | -49.3 kJ/mol | 55.2 °C
GTCAGCGAAAGCTTGGAC ((((((....)))..))) | -58.4 kJ/mol | 38.2 °C
GTCAGGAAACTGAC (((((....))))) | -107 kJ/mol | 53.6 °C
GTCAGGCGAAAGCCAGAC (((.(((....))).))) | -97.9 kJ/mol | 59.8 °C
GTCAGGCGAAAGCCGAC (((.(((....)))))) | -69.2 kJ/mol | 60.6 °C

Sequence | folding enthalpy [1] | Tm [2]
GTCAGGGGAAACCCCGAC (((.(((....))).))) | -104 kJ/mol | 50.2 °C
GTCAGGGGAAACCTTGGC (.((.((....)).)).) | -72.4 kJ/mol | 32.7 °C
GTCATACGAAAGTAGGAC (((.(((....))).))) | -123 kJ/mol | 53.9 °C
GTCATAGGAAACCATGAC (((((.(....).))))) | -115 kJ/mol | 38.5 °C
GTCATCACGAAAGTGGAC (((..(((....)))))) | -53.3 kJ/mol | 35.3 °C
GTCATCCCGAAAGGGGAC (((..(((....)))))) | -58.9 kJ/mol | 37.8 °C
GTCATCCGAAAGGAGAC (((.(((....)))))) | -84.1 kJ/mol | 45.2 °C
GTCATCGAAAGATCGAC ((((((....))).))) | -92.5 kJ/mol | 35.7 °C
GTCATCGAAAGATGCGAC ((((((....)))..))) | -82.9 kJ/mol | 46.1 °C
GTCATCGGAAACGATGGC (.(((((....))))).) | -117 kJ/mol | 56.2 °C
GTCATCGGAAACGGTGAC ((((.((....)).)))) | -159 kJ/mol | 55 °C
GTCATGCGAAAGCAGGAC (((.(((....))).))) | -135 kJ/mol | 67.7 °C
GTCATGGGAAACCATGAC (((((((....))))))) | -186 kJ/mol | 60.7 °C
GTCATTCGAAAGAACGAC (((.(((....))).))) | -130 kJ/mol | 41.1 °C
GTCATTGGAAACAACGAC (((.(((....))).))) | -87.7 kJ/mol | 35.5 °C
GTCATTGGAAACAGTGAC ((((.((....)).)))) | -141 kJ/mol | 43.9 °C
GTCCAAGGAAACTTGGAC (((((((....))))))) | -175 kJ/mol | 61.6 °C
GTCCAAGGAAACTTGGGC (.(((((....))))).) | -195 kJ/mol | 51.1 °C
GTCCACGAAAGTGACGAC ((((((....)))..))) | -85.5 kJ/mol | 43.9 °C
GTCCACGAAAGTGCTGAC ((((((....)))..))) | -61.5 kJ/mol | 33.9 °C
GTCCACGAAAGTGGTGAC ((((((....)))..))) | -40.9 kJ/mol | 38.2 °C
GTCCACGAAAGTGTGGAC ((((((....)))..))) | -113 kJ/mol | 55.8 °C
GTCCACGGAAACGCAGAC (((..((....))..))) | -89.3 kJ/mol | 29.1 °C

Sequence | folding enthalpy [1] | Tm [2]
GTCCACGGAAACGCGGAC ((((.((....)).)))) | -192 kJ/mol | 53.8 °C
GTCCACGGAAACGTGGGC (.(((((....))))).) | -118 kJ/mol | 62.1 °C
GTCCAGGGAAACTTGGAC (((((.(....).))))) | -93.1 kJ/mol | 48.2 °C
GTCCATCGAAAGATCGAC (((.(((....))).))) | -130 kJ/mol | 35.5 °C
GTCCATGAAAATGGAC ((((((....)))))) | -133 kJ/mol | 62.4 °C
GTCCATGGAAACGTGGAC (((((.(....).))))) | -201 kJ/mol | 52.9 °C
GTCCCACGAAAGTGAGAC (((.(((....))).))) | -126 kJ/mol | 49.4 °C
GTCCCAGGAAACTGAGAC (((.(((....))).))) | -117 kJ/mol | 39 °C
GTCCCATCGAAAGATGAC (((..(((....)))))) | -50.3 kJ/mol | 25.9 °C
GTCCCCACGAAAGTGGAC (((..(((....)))))) | -28.2 kJ/mol | 29.3 °C
GTCCCCGAAAGGGAGGAC ((((((....)))..))) | -72.8 kJ/mol | 49.7 °C
GTCCCCGAAAGGGGCGAC ((((((....)))..))) | -58.5 kJ/mol | 65.8 °C
GTCCCCGAAAGGGTAGAC ((((((....)))..))) | -67.4 kJ/mol | 40.6 °C
GTCCCCTCGAAAGAGGAC (((..(((....)))))) | -35.7 kJ/mol | 33.6 °C
GTCCCGCGAAAGCGGAC (((.(((....)))))) | -41 kJ/mol | 56.3 °C
GTCCCGGGAAACTGGGAC (((((.(....).))))) | -156 kJ/mol | 60 °C
GTCCCGGGAAACTGGGGC (.(((.(....).))).) | -172 kJ/mol | 48.6 °C
GTCCCTCGAAAGAGAGAC (((.(((....))).))) | -97.5 kJ/mol | 46.2 °C
GTCCCTCGAAAGAGCGAC (((.(((....))).))) | -112 kJ/mol | 40.1 °C
GTCCGAACGAAAGTTGAC (((..(((....)))))) | -64.1 kJ/mol | 29.1 °C
GTCCGACGAAAGTCCGAC (((.(((....))).))) | -115 kJ/mol | 44 °C
GTCCGACGAAAGTCGAC (((.(((....)))))) | -55.1 kJ/mol | 44.7 °C
